Data: the EternaBench riboswitch data

Test system: MS2 coat protein
Experiment: apparent Kd, MS2 coat protein; higher = weaker binding; RNA-MaP array; FMN 200 µM where present
Outline: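 Binding was read on Illumina sequencing-chip clusters where stalled E. coli RNA polymerase had transcribed each design. A titration of SNAP-549-labelled MS2 coat protein began at 0.7 or 1.5 nM and doubled to 3 µM, once without ligand and once with constant ligand, in 100 mM Tris-HCl pH 7.5, 80 mM KCl, 4 mM MgCl2, BSA, DTT, yeast tRNA and Tween-20. The apparent Kd is the median of filtered per-cluster binding-curve fits, based on green signal normalised to red-channel RNA signal and control-cluster median Fmax.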

[1] = designed as: OFF switch for flavin mononucleotide, no ligand
[2] = ligand present: flavin mononucleotide, designed as: OFF switch for flavin mononucleotide
[3] = designed as: ON switch for flavin mononucleotide, no ligand
[4] = ligand present: flavin mononucleotide, designed as: ON switch for flavin mononucleotide

Sequence | apparent Kd [1] [nM] | apparent Kd [2] [nM] | apparent Kd [3] [nM] | apparent Kd [4] [nM]
UCGCUGCGAGGAUAUACAUGAGGAUCACCCAUGUGCGGGUCCGGGUCUUUGUCCAUUAGUAGAAGGCGCAGUGA | 305 | 82.7 |  | 
GUAGCAUACCGAGGAUAUUCAUACCGGAAACGGACAUGAGGAUCACCCAUGUUGCGAAAGCAUUGGGAGAAGGCGGAAUGCUAC |  |  | 919 | 55.8
GGAUCAGAUGAGGAUAUUCGUUGUAUAACAACAGGAGAAGGCAUCACAUGAGGAUCACCCAUGUUCUACCUUCC | 14.1 | 15.8 |  | 
UGUUAGUAGACAGGAUAUUGAAUGUUAAGUAUUAACAUGAGGAUCACCCAUGUAUUUGAUUGGUACAAGAAGGGUCAUGUUUGU |  |  | 265 | 606
UUACUCAUGUAAGGAUAUGCAGCCGUUUCGGCUGCAGAAGGUACUAUAAUACAUGAGGAUCACCCAUGUCUAUAAAAUAAAGGC |  |  | 48.9 | 50.2
AUUGUAUGGGAAGGAUAUAGAAUAUUAUUUUAACAUGAGGAUCACCCAUGUAACCUUAUGUGUAGCUAGAAGGUCCGUUUGUUA | 308 | 409 |  | 
UGUUGUAUUACAGGAUAUCUAUUAUUUUUUUUUAGAGAAGGGUAUUCACAUGAGGAUCACCCAUGUAUAUACGAGGAAGUUGUG |  |  | 59.8 | 62
CAAUUUAUGUCAGGAUAUACAAUACAAUGAUUAGUAGAAGGGAUUAAUACAUGAGGAUCACCCAUGUCAUGUGUCAUCGUGCCC | 24 | 20.7 |  | 
CGUAUGUGAGGAUAUGACAAUGGUAUCUUCGGAUACCAUUGUCAGAAGGAACAUGAGGAUCACCCAUGUAGAUC | 53.2 | 110 |  | 
UUUUUUUUUGUGAGGAUAUACUUUUUUUUUUUUUUGUAGAAGGCACAUGAGGAUCACCCAUGUUUUUUUUUCUC | 11.7 | 11.3 |  | 
GUGCGUGGCUAGGAUAUUGUGGAGUUUAGUCAGCGAGAAGGAGCCACAUGAGGAUCACCCAUGUGGUGUUGCUC | 40.5 | 101 |  | 
GGUGGACAUGAGGAUCACCCAUGUGAGGAUAUCGGCUGUCUACUCGCUGACGGCUGCUCGAGAAGGCGCAUUGU | 45.4 | 61.5 |  | 
ACAUGCAUAGCGAUAUGAUCGAGAGAUCAUGUCGCUAAAUUUAGAAGGACAUGAGGAUCACCCAUGUAGGAUAUGGGAGCAUGU |  |  | 49.5 | 10.8
UUUUAACAUGAGGAUCACCCAUGUGAGGAUAUCGAAAUUUAUAUUAAUAUUUAUUAAUCGAGAAGGCACAUUUU | 93.7 | 122 |  | 
ACAUACAUUCGAGGAUAUCGGUGAGAAAUUUUACGAGAAGGCGAUUCAUGAUUUAUUAUUUUGGACAUGAGGAUCACCCAUGUA |  |  | 83.5 | 34.1
AGUUACAAACACAACAUGAGGAUCACCCAUGUACUCUCAUGUAAGGAUAUACAUUCGUAUAGAAAGUAGAAGGUACUAAUUAUG |  |  | 515 | 340
CCGUGGCAAGGAUAUACAUAGGAGAGGAAGGCAAGAGGAGGACAUGAGGAUCACCCAUGUAGAAGGUGCAGAUC | 73.8 | 67.8 |  | 
UUAAUUAUGUAAGGAUAUACAUGAGGAUUUCUCGUAGAAGGUACAUUACAUGAGGAUCACCCAUGUGGGUGUCCGUAGACGCCA |  |  | 632 | 614
CCUUUAUUUUCAGGAUAUCCGUUUAGGUAGAUAACAUGAGGAUCACCCAUGUCCAUGUUGUAAGUGGAGAAGGGAAAGAGUGGG |  |  | 182 | 120
UUAUUUUUACAGAAGGUUUAAUAAUAUGUAUGAGAAGGAUAUGUAACAUGAGGAUCACCCAUGUUUUAUUUAUAUGAGGAUCAU |  | 9.31 |  | 
UGUCGGAGCAGAGGAUAUUACAUGAGGAUCACCCAUGUAUGAACCAAUAGCUGGAAACACCAAUGUAAGAAGGCUGCUCCGACA | 19.8 | 146 |  | 
UGGUCAUCAUCAGGAUAUUAACAUGGGCUACAUUAAGAAGGGAUAGUGGGAGAGGAAGUGAAACAUGAGGAUCACCCAUGUUGU |  |  | 32.9 | 16.2
GUAGCAUACCGAGGAUAUUCAGGGCGUGGGUAAACAUGAGGAUCACCCAUGUGGCGAAAGCCUAGGGAGAAGGCGGAAUGCUAC |  |  | 151 | 130
UGGAUGGUAUGAGGAUAUGCGCGUGAAACGCGCGCAGAAGGCAUGUCAAUAGACAUGAGGAUCACCCAUGUAUUAUCCAUCCAA |  |  | 258 | 15.8
UCGCUGCGAGGAUAUACGUGCGCGCGCGCGCGCGCGCGCGUACAUGAGGAUCACCCAUGUAGAAGGCGCUCUGC | 39.7 | 36.6 |  | 
AAGACAAAUGUAGGAUAUGCGUGGCGAAGCUAUGCAGAAGGACAUGAGGAUCACCCAUGUCUUAGCGUCUGCGUACAGAUGCUA | 16.7 | 20.9 |  | 
UUCUGUGUGUGCUAGGGCUGCACAUGAGGAUCACCCAUGUACAGAAGGUGGACACGCACUGUGGCCAAGGAUAUGUAACAUGUU | 11.2 | 36.2 |  | 
AGCUGGUGACAGCAAGAAAGUUCACAUGAGGAUCACCCAUGUAGAAGGCUGUACGGUUACCGUACAGAGGAUAUACAUAGAAAG | 19.9 | 31.5 |  | 

Sequence | apparent Kd [1] [nM] | apparent Kd [2] [nM] | apparent Kd [3] [nM] | apparent Kd [4] [nM]
GGAUAGGACAGAGGAUAUACCUGCUAGAGAUACUAGCAAAAUUUCCUCACAUGAGGAUCACCCAUGUAGAAGGCUGUCCUAUCG | 8.45 | 109 |  | 
ACUAGAUGAGGAUAUACACAUUUUAGUGUUCCUCUAGAUUAACAUGAGGAUCACCCAUGUAGAAGGCAUCAUUA | 59.7 | 218 |  | 
UCGACCAGCGCCAGUCGAACAUGAGGAUCACCCAUGUACUCCAGAAGGCCGCCCAAGUACGGAGUGGAGGAUAUGGAAGUUCUC |  |  | 47.3 | 26.3
UGUCGGAGCAGAGGAUAUUACAUGAGGAUCACCCAUGUAUUAAAUGGAAGCUGGAAACAGCAAUGUAAGAAGGCUGCUCCGACA | 59.2 | 311 |  | 
GGAUAGGACAGAGGAUAUACAGAUAGGAUCUACUAUCAAACAUUCCUGACAUGAGGAUCACCCAUGUAGAAGGCUGUCCUAUCG | 22.7 | 75.4 |  | 
GGUCGUCACAUAUACAUGAGGAUCACCCAUGUGAAAACACAUGAGGAUAUGGAUCCUAAUUGGAUCCAGAAGGCAUGGACGACC |  |  | 42.1 | 7.63
UUUUACAUAGGAUAUAGUUGCUUUUACAUGAGGAUCACCCAUGUCUCUCCUCUCUCUCUUCUAGAAGGAUGUUUCU | 54.7 | 46.5 |  | 
CGCGGACAAGAGAAGGCCAGACCUUGGAACCUAAGGCACCGCUAGGCAUGGAGGAUAUCUUGACAUGAGGAUCACCCAUGUACA |  |  | 109 | 40.9
UCUACAUAAAUUCAUCAAUACAGAAAGGAUAUGAAAUACAUGAGGAUCACCCAUGUUCAUGGGAAUUAGAAGGUUCAAUUAGCU | 220 | 137 |  | 
GGUACCAACACAGGAUAUGCUAUCCUUUGGGUAGCAGAAGGGUGAAAACAUGAGGAUCACCCAUGUGGUACCGGGCGUGAGCCC |  |  | 519 | 45.4
AGCUGUGGCCGAGGAUAUCUAGCUUCAAUAACCGAAAUAUAAUCGGACAUGAGGAUCACCCAUGUAGAGAAGGCGGUCUCAGCA | 29.6 | 29.6 |  | 
UGUCGGAGCAGAGGAUAUACAUGAGGAUCACCCAUGUAAAUGGAAGAAGACUGGAAACAGUCAAUGUAGAAGGCUGCUCCGACA | 125 | 694 |  | 
GUCCUCUCUGAGGAUAUUAUCUGGUCCGAUUGAUAAGAAGGCAGUACAUGAGGAUCACCCAUGUGGGUCGUCUG | 53.5 | 77.7 |  | 
AAAACAUGAGGAUCACCCAUGUAAAGAUCGGUCGAUCAAGGUGAGGAUAUACAAAACUUGAUGGAGUAGAAGGCACUGGGUUGA |  |  | 384 | 201
AUGGACGCAGGAUAUACAUGAGGAUCACCCAUGUUAGGGUUGUGAGUAGGAAGGGAAGGUAGAAGGGCGAGAGU | 120 | 141 |  | 
GCUAUUGGCUAAGGAUAUGGAUACAUGAGGAUCACCCAUGUAUUUUUUGUGAUCAUAUAAAUGAUCCAGAAGGUAGCUGUUAGC | 21.9 | 62.1 |  | 
AGAUAACACCAGAAGGACAUGAGGAUCACCCAUGUAGGAUAUGGGCAUCACUCGAGAAAGAAACAACCAAAAGGACACGCGGUC |  |  | 51 | 8.36
CCAUAAAAGAUCCAAAAUUACAACAUGAGGAUCACCCAUGUGCAGGAUAUCGUGAAAGUGAAGUACGAGAAGGGCAGACACUGC | 145 | 166 |  | 
UGGGUUGUUGUGAGGAUAUACUGUUUGUUUUGUUUGUAGAAGGUACAUGAGGAUCACCCAUGUUGGUUGUGGUU | 262 | 228 |  | 
UUGGACGUAGUAGGAUAUGUAGGAUAUUCCUACAUGAGGAUCACCCAUGUUGACAUGGAAGAAGGACAGAAGGACGAUGUCCAU |  |  | 405 | 5.06
CUGCUAAUAGGAUAUGCUAGGGAGGCUUCACGUUAGCAGGAACAUGAGGAUCACCCAUGUAGAAGGAUUGUAGA | 30.2 | 21.2 |  | 
GGAUAGGACAGAGGAUAUACGUGCUAGAGAUACUAGCAAAAUUUCCUCACAUGAGGAUCACCCAUGUAGAAGGCUGUCCUACCG | 17 | 484 |  | 
AUUUGACACGUAGGAUAUCGCUCUAAUUUAACACGAGAAGGACGUACAUGAGGAUCACCCAUGUUAAAUGGUGUAGUUUAUUUG | 82.1 | 164 |  | 
AAAAUACAUGAGGAUCACCCAUGUUAGGAUAUCCAAGGCCUGACCCUCAAGGUCAGGCGGAGAAGGGAUGUGGU | 50.4 | 51.3 |  | 
ACAUGAGGAUCACCCAUGUAUACAUAGGAUAUUGAGGAUCAGGGAUGUUUUACAGGAUAUGUCUACAAGAAGGAUGCAAGUAAA |  |  | 35.6 | 30
UGUACAUUAUUAAGUAAUUAGGCGAAGGAUAUAUAACAUGAGGAUCACCCAUGUACUAAGUUGAAGUAGAAGGUUGAGCAUUUC |  |  | 19 | 15.7
AAGAUGCGGGUAGGAUAUGGAGAGAAAGAAAGACCAGAAGGAUUGGUCACACAACAUGAGGAUCACCCAUGUGUGUGUUGCGAA | 14.1 | 11.9 |  | 
